Test results published in ChEMBL document CHEMBL1136257, “New highly active taxoids from 9beta-dihydrobaccatin-9,10-acetals. Part 3” (Bioorg Med Chem Lett, 2003).
Values after ≈ are worked out from the molar mass of the structure shown.

What was measured:
[1] = test system: Mus musculus; assay: Maximum rate of body weight loss was determined in mice inoculated with B16 melanoma BL6 cells sc at a dose 8 mg/kg by peroral administration; assay type: functional; conditions: route oral
How it was run: (§1)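 On day 0, B16 melanoma BL6 cells (cultured line) were implanted subcutaneously into C57BL/6 mice, six per group. A single iv or oral dose was given on day 4, and body weight was followed. BWLmax (%) is the maximum rate of body weight loss; a value below 0 means no loss.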

[2] = test system: Mus musculus; assay: Mean tumor weight was determined in mice inoculated with B16 melanoma BL6 cells sc at a dose 8 mg/kg po [IR (%) = (1-TWt/TWc)*100]; assay type: functional
How it was run: (§2)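 C57BL/6 mice (six per group) received subcutaneous B16 melanoma BL6 cells on day 0 and a single iv or oral dose on day 4. Tumors were excised and weighed on day 15. Inhibition rate IR (%) = (1 − mean treated tumor weight/mean control tumor weight) × 100.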

[3] = test system: Mus musculus; assay: Maximum rate of body weight loss was determined in mice inoculated with B16 melanoma BL6 cells sc at a dose 12 mg/kg by peroral administration; assay type: functional; conditions: route oral; how it was run: as §1
[4] = Solubility in water using UV assay; assay type: physicochemical
[5] = test system: Mus musculus; assay: Mortality rate in mice inoculated with B16 melanoma BL6 cells sc at a dose 12 mg/kg by intravenous administration; 0/6; assay type: functional
[6] = test system: Mus musculus; assay: Mean tumor weight was determined in mice inoculated with B16 melanoma BL6 cells sc at a dose 12 mg/kg po [IR (%) = (1-TWt/TWc)*100]; assay type: functional; how it was run: as §2
[7] = test system: P388; assay: Cytotoxic activity against mouse leukemia P388 cell line; assay type: functional
How it was run: (§3)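 Growth inhibition (IC50) of mouse leukemia P388 and human lung cancer PC-6 and PC-12 cells after 72 h continuous exposure to compound; IC50 taken as the concentration giving 50% growth inhibition.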

[8] = Solubility of compound in JP1 at pH 1.2 using UV assay; assay type: physicochemical; conditions: JP1, pH 1.2
[9] = test system: Mus musculus; assay: Maximum rate of body weight loss was determined in mice inoculated with B16 melanoma BL6 cells sc at a dose 18 mg/kg by peroral administration; assay type: functional; conditions: route oral; how it was run: as §1
[10] = test system: PC-6; assay: Cytotoxic activity against human lung cancer PC-6 cell line; assay type: functional; how it was run: as §3
[11] = test system: Mus musculus; assay: Mean tumor weight was determined in mice inoculated with B16 melanoma BL6 cells sc at a dose 12 mg/kg iv [IR (%) = (1-TWt/TWc)*100]; assay type: functional; how it was run: as §2
[12] = test system: Mus musculus; assay: Mortality rate in mice inoculated with B16 melanoma BL6 cells sc at a dose 8 mg/kg by peroral administration; 0/6; assay type: functional; conditions: route oral
[13] = test system: Mus musculus; assay: Mean tumor weight was determined in mice inoculated with B16 melanoma BL6 cells sc at a dose 18 mg/kg po [IR (%) = (1-TWt/TWc)*100]; assay type: functional; how it was run: as §2
[14] = Solubility of compound in JP2 at pH 6.8 using UV assay; assay type: physicochemical; conditions: JP2, pH 6.8
[15] = test system: Mus musculus; assay: Mortality was determined in mice inoculated with B16 melanoma BL6 cells sc at a dose 12 mg/kg by peroral administration; 0/6; assay type: functional; conditions: route oral
[16] = test system: PC-12; assay: Cytotoxic activity against human lung cancer PC-12 cell line
[17] = test system: Mus musculus; assay: Mortality rate in mice inoculated with B16 melanoma BL6 cells sc at a dose 18 mg/kg by intravenous administration; 0/6; assay type: functional
[18] = test system: Mus musculus; assay: Mortality was determined in mice inoculated with B16 melanoma BL6 cells sc at a dose 18 mg/kg by peroral administration; 2/6; assay type: functional; conditions: route oral
[19] = test system: Mus musculus; assay: Maximum rate of body weight loss was determined in mice inoculated with B16 melanoma BL6 cells sc at a dose 12 mg/kg by intravenous administration; assay type: functional; how it was run: as §1
[20] = test system: Mus musculus; assay: Maximum rate of body weight loss was determined in mice inoculated with B16 melanoma BL6 cells sc at a dose 5.3 mg/kg by intravenous administration; assay type: functional; how it was run: as §1
[21] = test system: Mus musculus; assay: Mortality was determined in mice inoculated with B16 melanoma BL6 cells sc at a dose 5.3 mg/kg by intravenous administration; 0/6; assay type: functional
[22] = test system: Mus musculus; assay: Mean tumor weight was determined in mice inoculated with B16 melanoma BL6 cells sc at a dose 18 mg/kg iv [IR (%) = (1-TWt/TWc)*100]; assay type: functional; how it was run: as §2
[23] = test system: Mus musculus; assay: Maximum rate of body weight loss was determined in mice inoculated with B16 melanoma BL6 cells sc at a dose 27 mg/kg by peroral administration; assay type: functional; conditions: route oral; how it was run: as §1
[24] = test system: Mus musculus; assay: Mortality was determined in mice inoculated with B16 melanoma BL6 cells sc at a dose 8 mg/kg by peroral administration; 0/6; assay type: functional; conditions: route oral
[25] = test system: Mus musculus; assay: Mean tumor weight was determined in mice inoculated with B16 melanoma BL6 cells sc at a dose 5.3 mg/kg iv [IR (%) = (1-TWt/TWc)*100]; assay type: functional; how it was run: as §2
[26] = test system: Mus musculus; assay: Mortality was determined in mice inoculated with B16 melanoma BL6 cells sc at a dose 12 mg/kg by intravenous administration; 0/6; assay type: functional
[27] = test system: Mus musculus; assay: Maximum rate of body weight loss was determined in mice inoculated with B16 melanoma BL6 cells sc at a dose 18 mg/kg by intravenous administration; assay type: functional; how it was run: as §1
[28] = test system: Mus musculus; assay: Mean tumor weight was determined in mice inoculated with B16 melanoma BL6 cells sc at a dose 8 mg/kg iv [IR (%) = (1-TWt/TWc)*100]; assay type: functional; how it was run: as §2
[29] = test system: Mus musculus; assay: Mortality was determined in mice inoculated with B16 melanoma BL6 cells sc at a dose 8 mg/kg by intravenous administration; 0/6; assay type: functional
[30] = test system: Mus musculus; assay: Mortality was determined in mice inoculated with B16 melanoma BL6 cells sc at a dose 27 mg/kg by peroral administration; 0/6; assay type: functional; conditions: route oral
[31] = test system: Mus musculus; assay: Mean tumor weight was determined in mice inoculated with B16 melanoma BL6 cells sc at a dose 27 mg/kg po [IR (%) = (1-TWt/TWc)*100]; assay type: functional; how it was run: as §2
[32] = test system: Mus musculus; assay: Mortality was determined in mice inoculated with B16 melanoma BL6 cells sc at a dose 18 mg/kg by intravenous administration; 0/6; assay type: functional
[33] = test system: Mus musculus; assay: Maximum rate of body weight loss was determined in mice inoculated with B16 melanoma BL6 cells sc at a dose 8 mg/kg by intravenous administration; assay type: functional; how it was run: as §1
[34] = test system: Mus musculus; assay: Mortality was determined in mice inoculated with B16 melanoma BL6 cells sc at a dose 18 mg/kg by peroral administration; 0/6; assay type: functional; conditions: route oral

SMILES | BWLmax [1] [%] | IR [2] [%] | BWLmax [3] [%] | solubility [4] [µg/mL] | IR [6] [%] | GI50 [7] [ng/mL] | solubility [8] [µg/mL] | BWLmax [9] [%] | GI50 [10] [ng/mL] | IR [11] [%] | IR [13] [%] | solubility [14] [µg/mL] | Mortality [15] | GI50 [16] [ng/mL] | BWLmax [19] [%] | other results
CC(=O)O[C@@]12CO[C@@H]1CC[C@@]1(C)[C@@H]3O[C@H](CN4CCOCC4)O[C@@H]3C3=C(C)[C@@H](OC(=O)[C@](C)(O)[C@@H](NC(=O)OC(C)(C)C)c4ccccn4)C[C@@](O)([C@@H](OC(=O)c4ccccc4)[C@@H]12)C3(C)C | <0 | 42.2 | <0 | 6 (≈ 6.52 µM) | 92.2 | 0.12 (≈ 0.00013 µM) | 1800 (≈ 1960 µM) | 18.1 | 0.11 (≈ 0.00012 µM) | 96.4 | 98 | 5 (≈ 5.43 µM) | 0 | 0.06 (≈ 6.52e-05 µM) | 13.5 | Mortality [5]: 0; Mortality [12]: 0; Mortality [17]: 0; Mortality [18]: 2
CC(=O)O[C@@]12CO[C@@H]1CC[C@@]1(C)[C@@H]3O[C@H](CN4CCOCC4)O[C@@H]3C3=C(C)[C@@H](OC(=O)[C@H](O)[C@@H](NC(=O)OC(C)(C)C)c4ccccn4)C[C@@](O)([C@@H](OC(=O)c4ccccc4)[C@@H]12)C3(C)C | <0 | 27.2 | <0 | 14 (≈ 15.5 µM) | 84.9 | 0.18 (≈ 0.000199 µM) | 1700 (≈ 1880 µM) | 0.3 | 0.39 (≈ 0.00043 µM) | 94.4 | 93.3 | 11 (≈ 12.1 µM) | 0 | 0.21 (≈ 0.000232 µM) | <0 | BWLmax [20]: <0%; Mortality [21]: 0; IR [22]: 95.6%; BWLmax [23]: 4.5%; Mortality [24]: 0; IR [25]: 62.4%; Mortality [26]: 0; BWLmax [27]: 3.7%; IR [28]: 87.2%; Mortality [29]: 0; Mortality [30]: 0; IR [31]: 97.3%; Mortality [32]: 0; BWLmax [33]: <0%; Mortality [34]: 0
CC(=O)O[C@@]12CO[C@@H]1CC[C@@]1(C)[C@@H]3O[C@H](CN4CCOCC4)O[C@@H]3C3=C(C)[C@@H](OC(=O)[C@](C)(O)[C@@H](NC(=O)OC(C)(C)C)c4ccccc4)C[C@@](O)([C@@H](OC(=O)c4ccccc4)[C@@H]12)C3(C)C | – | – | – | < 4 | – | 0.02 (≈ 2.18e-05 µM) | 350 (≈ 381 µM) | – | 0.47 (≈ 0.000511 µM) | – | – | < 4 | – | 0.07 (≈ 7.62e-05 µM) | – | –
CC(=O)O[C@H]1C(=O)[C@@]2(C)[C@H]([C@H](OC(=O)c3ccccc3)[C@]3(O)C[C@H](OC(=O)[C@H](O)[C@@H](NC(=O)c4ccccc4)c4ccccc4)C(C)=C1C3(C)C)[C@]1(OC(C)=O)CO[C@@H]1C[C@@H]2O [PACLITAXEL] | – | – | – | – | – | 2.93 (≈ 0.00343 µM) | – | – | 1.27 (≈ 0.00149 µM) | – | – | – | – | 539 (≈ 0.631 µM) | – | –
